The record followed here is BindingDB's records for doi:10.1021/jm020334u (Roche Discovery Welwyn, 2003).

The experiment addresses Polymerase acidic protein (Influenza A virus (strain A/Puerto Rico/8/1934 H1N1), UniProt P03433). The experiment in a line: Inhibitory concentration against cap-dependent endonuclease activity of influenza virus RNP. In outline:
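Gel-based cap-dependent endonuclease assay. 1 nM influenza RNP was incubated with 0.1 nM cap-labeled 20-mer G20 RNA in 50 mM Tris-HCl pH 8 with 1 mM MgCl₂, 20 mM KCl, 1 U/μL RNase inhibitor and 0.3% Triton X-100, for 5 min at 31 °C. Cleavage products were resolved on polyacrylamide gels and quantified by phosphorimager. IC50 came from dose–response curves.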

Each structure is given as a SMILES string.

A word on the IC50: it is the concentration that inhibits the measured activity by half. Higher therefore signals lower potency. On to `COCOn1c(=O)c(=CC(C)C)[nH]c(=CC(C)C)c1=O` [(3Z)-5-isobutyl-1-(methoxymethoxy)-3-(2-methylpropylidene)pyrazine-2,6(1H,3H)-dione], for which the IC50 was above 355 µM.

`CC(C)C=c1[nH]c(=Cc2ccc(F)cc2)c(=O)[nH]c1=O` [3-(4-fluorobenzylidene)-5-isobutylpyrazine-2,6(1H,3H)-dione] had a half-inhibitory concentration (IC50) above 365 µM.
